Activity calls are given as the source filed them. The rule behind the calls is not given here. Where a SMILES comes first, the peptide text is derived from it. Bridges are numbered along the chain shown (N, C = ends).

The test system of test [1] is [Haemophilus] ducreyi. Put plainly: Bactericidal activity against Haemophilus ducreyi CIP542 assessed as survival at 20 ug/ml by antibacterial susceptibility test relative to control. The format is functional, organism-based. In a few lines: (§1)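 Viable bacteria counted by plating. Survival expressed as percentage of peptide-free control wells. Means ± standard errors of three independent assays; mixed-model analysis with Sidak adjustment, P<0.05.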

For test [2], the system named is [Haemophilus] ducreyi. Put plainly: Bactericidal activity against Haemophilus ducreyi 35000HP assessed as survival at 2 ug/ml by antibacterial susceptibility test relative to control. In kind it is functional, organism-based. The method, boiled down: as §1
The subject of test [3] is [Haemophilus] ducreyi. Put plainly: Bactericidal activity against Haemophilus ducreyi CIP542 assessed as survival at 0.2 ug/ml by antibacterial susceptibility test relative to control. The format is functional. The method, boiled down:
as §1

Test [4] concerns [Haemophilus] ducreyi. The test is described as follows: Bactericidal activity against Haemophilus ducreyi 35000HP assessed as survival at 0.2 ug/ml by antibacterial susceptibility test relative to control. The format is functional. The method, boiled down: as §1
The subject of test [5] is [Haemophilus] ducreyi. The test is described as follows: Bactericidal activity against Haemophilus ducreyi 35000HP assessed as survival at 20 ug/ml by antibacterial susceptibility test relative to control. The format is functional, organism-based. The method, boiled down: as §1
The subject of test [6] is Escherichia coli. The test is described as follows: Bactericidal activity against Escherichia coli ML35 assessed as survival at 20 ug/ml relative to control. In kind it is functional. In a few lines:
as §1

Test [7] relates to [Haemophilus] ducreyi. Put plainly: Bactericidal activity against Haemophilus ducreyi 35000HP assessed as survival at 2 ug/ml relative to control. In kind it is functional. In a few lines: as §1
In test [8] the test system is Escherichia coli. Put plainly: Bactericidal activity against Escherichia coli ML35 after 48 to 72 hrs by radial diffusion assay. As to conditions: read-out: MEC. In kind it is functional. In a few lines:
(§2)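 Radial diffusion assay with salts omitted from the agarose underlay. Activity units are taken from inhibition zones around peptide-loaded wells. MEC is the x intercept of the best-fit line of activity against peptide concentration. Where fewer than two concentrations were active, MEC is recorded as >158 μg/ml, the assay's upper limit. Values are means of three independent assays, each run in duplicate.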

For test [9], the system named is [Haemophilus] ducreyi. Put plainly: Bactericidal activity against Haemophilus ducreyi 35000HP after 48 to 72 hrs by radial diffusion assay. The settings on record: read-out: MEC. In kind it is functional. In a few lines: as §2
In test [10] the test system is [Haemophilus] ducreyi. The test is described as follows: Bactericidal activity against Haemophilus ducreyi CIP542 after 48 to 72 hrs by radial diffusion assay. In kind it is functional. The settings on record: read-out: MEC. The method, boiled down:
as §2

Test [11] deals with Escherichia coli. The test is described as follows: Bactericidal activity against Escherichia coli ML35 assessed as survival at 2 ug/ml by tenfold serial dilution assay relative to control. The format is functional. In a few lines:
(§3)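 Mid-log-phase cells were suspended in 10 mM sodium phosphate (pH 7.4) with 1% brain-heart infusion broth and exposed to peptide dilutions for 1 h, at 33°C for H. ducreyi or 37°C for E. coli. Survivors were counted by plating, and survival was expressed as a percent of peptide-free control wells. Values are means of three independent assays.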

The subject of test [12] is Escherichia coli. Put plainly: Bactericidal activity against Escherichia coli ML35 assessed as survival at 0.5 ug/ml by twofold serial dilution assay relative to control. The format is functional. The method, boiled down:
as §3

Test [13] relates to [Haemophilus] ducreyi. Put plainly: Bactericidal activity against Haemophilus ducreyi 35000HP assessed as survival at 2 ug/ml by tenfold serial dilution assay relative to control. The format is functional. In a few lines:
as §3

Test [14] relates to [Haemophilus] ducreyi. Put plainly: Bactericidal activity against Haemophilus ducreyi 35000HP assessed as survival at 0.5 ug/ml by twofold serial dilution assay relative to control. In kind it is functional. In a few lines: as §3

In the case of `CC[C@H](C)[C@@H]1NC(=O)[C@H](CCCNC(=N)N)NC(=O)[C@H](Cc2ccc(O)cc2)NC(=O)[C@H](CCC(=O)O)NC(=O)[C@H](CCC(N)=O)NC(=O)[C@H](CO)NC(=O)[C@H](CCCNC(=N)N)NC(=O)[C@@H]2CSSC[C@@H](C(=O)N[C@@H](CC(C)C)C(=O)N[C@@H](CCCNC(=N)N)C(=O)N[C@@H](CCCCN)C(=O)O)NC(=O)[C@@H]3NC(=O)[C@H](C)NC(=O)[C@H](Cc4ccc(O)cc4)NC(=O)[C@H]([C@@H](C)O)NC(=O)[C@H](CC(N)=O)NC(=O)[C@H]4CCCN4C(=O)[C@H](CSSC[C@H](NC(=O)[C@H](CCCNC(=N)N)NC(=O)[C@H](C)NC(=O)[C@H]([C@@H](C)O)NC(=O)CNC(=O)[C@H](Cc4ccc(O)cc4)NC(=O)CNC(=O)[C@@H](NC(=O)[C@@H](NC(=O)[C@H](CCCNC(=N)N)NC(=O)[C@H](CC(=O)O)NC(=O)[C@H](CC(C)C)NC(=O)[C@@H](N)CCC(=O)O)[C@@H](C)CC)CSS3)C(=O)N[C@@H](CCCNC(=N)N)C(=O)N[C@@H](CCCCN)C(=O)N[C@@H](CCCCN)C(=O)N2)NC(=O)[C@H](CCCNC(=N)N)NC(=O)CNC1=O`, the outcome in test [Haemophilus] ducreyi [1], in [Haemophilus] ducreyi [2], in test [Haemophilus] ducreyi [3], in test [Haemophilus] ducreyi [4] and in test [Haemophilus] ducreyi [5] was inactive.
For `CC[C@H](C)[C@@H]1NC(=O)[C@@H]2CSSC[C@@H]3NC(=O)[C@H](Cc4ccccc4)NC(=O)[C@H](C)NC(=O)[C@H](Cc4c[nH]c5ccccc45)NC(=O)[C@H](CC(C)C)NC(=O)[C@H](CCCNC(=N)N)NC(=O)CNC(=O)[C@H](CCC(N)=O)NC(=O)[C@H](Cc4ccc(O)cc4)NC(=O)[C@H]([C@@H](C)CC)NC(=O)[C@H](CSSC[C@H](NC(=O)[C@H](Cc4ccc(O)cc4)NC(=O)[C@@H](N)CSSC[C@@H](C(=O)O)NC3=O)C(=O)N[C@@H](CCCNC(=N)N)C(=O)N[C@@H]([C@@H](C)CC)C(=O)N3CCC[C@H]3C(=O)N[C@@H](C)C(=O)N2)NC(=O)[C@H]([C@@H](C)O)NC(=O)CNC(=O)[C@H](Cc2ccc(O)cc2)NC(=O)[C@H](CCCNC(=N)N)NC(=O)[C@H](CCCNC(=N)N)NC(=O)[C@H](CCC(=O)O)NC(=O)CNC(=O)[C@H](C)NC1=O` (H-CYCRIPACIAGERRYGTCIYQGRLWAFCC-OH; disulfide 1-29, 3-18, 8-28), the outcome in test [Haemophilus] ducreyi [1], in test [Haemophilus] ducreyi [2], in test [Haemophilus] ducreyi [3], in [Haemophilus] ducreyi [4] and in [Haemophilus] ducreyi [5] was inactive. In addition, in the test on Escherichia coli [6], the Activity came out at 10%.
For the molecule `CC[C@H](C)[C@@H]1NC(=O)[C@H](CCCCN)NC(=O)[C@H]([C@@H](C)O)NC(=O)[C@H](Cc2ccccc2)NC(=O)[C@H]([C@@H](C)CC)NC(=O)[C@@H]2CCCN2C(=O)[C@@H]2CSSC[C@@H](C(=O)N[C@@H](CCCCN)C(=O)O)NC(=O)[C@@H]3CSSC[C@H](NC(=O)[C@H](CC(N)=O)NC(=O)[C@H](Cc4ccc(O)cc4)NC(=O)[C@H](Cc4cnc[nH]4)NC(=O)[C@@H](N)CC(=O)O)C(=O)N[C@@H](C(C)C)C(=O)N[C@@H](CO)C(=O)N[C@@H](CO)C(=O)NCC(=O)NCC(=O)N[C@@H](CCC(N)=O)C(=O)N[C@@H](CSSC[C@H](NC(=O)[C@H]([C@@H](C)O)NC(=O)CNC(=O)[C@H](CCC(N)=O)NC1=O)C(=O)N[C@@H](Cc1ccc(O)cc1)C(=O)N[C@@H](CCCNC(=N)N)C(=O)NCC(=O)N[C@@H](CCCCN)C(=O)N[C@@H](C)C(=O)N[C@@H](CCCCN)C(=O)N3)C(=O)N[C@@H](CC(C)C)C(=O)N[C@@H](Cc1ccc(O)cc1)C(=O)N[C@@H](CO)C(=O)N[C@@H](C)C(=O)N2` (H-DHYNCVSSGGQCLYSACPIFTKIQGTCYRGKAKCCK-OH; disulfide 5-34, 12-27, 17-35), the outcome in [Haemophilus] ducreyi [1], in test [Haemophilus] ducreyi [2], in [Haemophilus] ducreyi [3], in [Haemophilus] ducreyi [4] and in test [Haemophilus] ducreyi [5] was inactive.
`CC[C@H](C)[C@@H]1NC(=O)[C@H](CCCNC(=N)N)NC(=O)[C@H](Cc2ccc(O)cc2)NC(=O)[C@H](CCC(=O)O)NC(=O)[C@H](CCC(N)=O)NC(=O)[C@H](CO)NC(=O)[C@H](CCCNC(=N)N)NC(=O)[C@@H]2CSSC[C@@H](C(=O)N[C@@H](CC(C)C)C(=O)N[C@@H](CCCNC(=N)N)C(=O)N[C@@H](CCCCN)C(=O)O)NC(=O)[C@@H]3CSSC[C@H](NC(=O)[C@@H](NC(=O)[C@H](CCCNC(=N)N)NC(=O)[C@H](CC(=O)O)NC(=O)[C@H](CC(C)C)NC(=O)[C@@H](N)CCC(=O)O)[C@@H](C)CC)C(=O)NCC(=O)N[C@@H](Cc4ccc(O)cc4)C(=O)NCC(=O)N[C@@H]([C@@H](C)O)C(=O)N[C@@H](C)C(=O)N[C@@H](CCCNC(=N)N)C(=O)N[C@@H](CSSC[C@H](NC(=O)[C@H](CCCNC(=N)N)NC(=O)CNC1=O)C(=O)N1CCC[C@H]1C(=O)N[C@@H](CC(N)=O)C(=O)N[C@@H]([C@@H](C)O)C(=O)N[C@@H](Cc1ccc(O)cc1)C(=O)N[C@@H](C)C(=O)N3)C(=O)N[C@@H](CCCNC(=N)N)C(=O)N[C@@H](CCCCN)C(=O)N[C@@H](CCCCN)C(=O)N2` (H-ELDRICGYGTARCRKKCRSQEYRIGRCPNTYACCLRK-OH; disulfide 6-33, 13-27, 17-34): the Activity in test [Haemophilus] ducreyi [7] is recorded as more than 84%; in the test with Escherichia coli [6] it was less than 7%. The minimal effective concentration in the test with Escherichia coli [8] is 12.6 µg/mL; in test [Haemophilus] ducreyi [9], more than 158 µg/mL; in [Haemophilus] ducreyi [10] it was more than 158 µg/mL.
Turning to `CC[C@H](C)[C@H](NC(=O)[C@H](CCCCN)NC(=O)[C@H](CCC(=O)O)NC(=O)[C@H](CCCCN)NC(=O)[C@H](CO)NC(=O)[C@H](CCCCN)NC(=O)[C@H](CCCNC(=N)N)NC(=O)[C@H](Cc1ccccc1)NC(=O)[C@H](Cc1ccccc1)NC(=O)[C@H](CC(=O)O)NC(=O)CNC(=O)[C@H](CC(C)C)NC(=O)[C@@H](N)CC(C)C)C(=O)NCC(=O)N[C@@H](CCCCN)C(=O)N[C@@H](CCC(=O)O)C(=O)N[C@@H](Cc1ccccc1)C(=O)N[C@@H](CCCCN)C(=O)N[C@@H](CCCNC(=N)N)C(=O)N[C@H](C(=O)N[C@H](C(=O)N[C@@H](CCC(N)=O)C(=O)N[C@@H](CCCNC(=N)N)C(=O)N[C@H](C(=O)N[C@@H](CCCCN)C(=O)N[C@@H](CC(=O)O)C(=O)N[C@@H](Cc1ccccc1)C(=O)N[C@@H](CC(C)C)C(=O)N[C@@H](CCCNC(=N)N)C(=O)N[C@@H](CC(N)=O)C(=O)N[C@@H](CC(C)C)C(=O)N[C@H](C(=O)N1CCC[C@H]1C(=O)N[C@@H](CCCNC(=N)N)C(=O)N[C@H](C(=O)N[C@@H](CCC(=O)O)C(=O)N[C@@H](CO)C(=O)O)[C@@H](C)O)C(C)C)[C@@H](C)CC)C(C)C)[C@@H](C)CC` [CATHELICIDIN], the Activity is listed as 5% in the test on Escherichia coli [11], 3% with Escherichia coli [12], 16% in [Haemophilus] ducreyi [13] and 43% in test [Haemophilus] ducreyi [14]. In addition, the outcome in test [Haemophilus] ducreyi [1], in test [Haemophilus] ducreyi [2], in test [Haemophilus] ducreyi [3], in test [Haemophilus] ducreyi [4] and in test [Haemophilus] ducreyi [5] was inactive. The minimal effective concentration in the test with Escherichia coli [8] was 6.2 µg/mL; in [Haemophilus] ducreyi [9], more than 158 µg/mL; in [Haemophilus] ducreyi [10] it was more than 158 µg/mL.

These data come from ChEMBL document CHEMBL1154416, “Haemophilus ducreyi is resistant to human antimicrobial peptides” (2007).
